The results in this text go back to PubChem BioAssay.

Active and inactive are the calls of the source. Unless noted, no stated cut-off is given here; in the data, active means inhibition above about 30%; inactive means the rest.

A short description of assay [1]: Her2 expression decrease, cell viability multiplex – SKBR3 breast tumor cells, AlphaScreen, ATP viability, primary screen (AID 461;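 active means Her2 level under about 52% in both replicate screens, with viability over 70% of control, limit read from the data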;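 on Her2 level: lower value means less Her2 protein in the cells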;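 on viability: percent of carrier control wells set as 100% viability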). As to conditions: SKBR3 Her2 protein level, 18-24 h, measured here: SKBR3 viability, ATP luminescence, at 10 µM. (In general: Alpha assays give light when donor and acceptor beads are brought close together.)
For assay [2], the target named is Receptor tyrosine-protein kinase erbB-2 (Homo sapiens) (UniProt P04626). Described as above. The settings on record: 18-24 h, at 10 µM, stronger effect = lower value.
Assay [3] is described as follows: reduced viability of SK-BR-3 breast cancer cells – cell-based, 24 h, human, pilot screen (AID 572;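 active means viability at or below 10% of carrier control in both of two separate runs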;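 further: compound exposure lasted between 18 and 24 h rather than exactly 24 h; 100% = carrier-treated control wells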). As to conditions: SK-BR-3 viability, CellTiter-Glo luminescence, at 10 µM, stronger effect = lower value. (ATP-based viability assays read luminescence as a measure of living cells.)
A short description of assay [4]: HUVEC growth inhibition – cell-based, human, primary screen (AID 575;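 active means viability at or below 30% in both replicate assays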;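 further: 100% = median of untreated cell wells with 0.1% DMSO on each plate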). As to conditions: HUVEC proliferation, CellTiter-Glo luminescence, 72 h; at 10 µM; stronger effect = lower value. The method in brief: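 System: primary human umbilical vein endothelial cells; Quantity: 1250 endothelial cells in each well; Buffer or medium: supplemented EBM, 2% fetal bovine serum; Doses: one dose, 10 µM final, 0.1% DMSO; Incubation: 72 h compound incubation; Technique: ATP-based CellTiter-Glo luminescent read; Evaluation: percent of median DMSO-control luminescence; Controls: vehicle and MePR control wells.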

Assay [5] is described as follows: H69AR cell proliferation blockers – human, duplicate replicates, primary screen (AID 580;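 active means viability at or under a set limit in both replicates, limit being median viability minus 3 SD, cut at about 48% in these data, passing the limit was not always enough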;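 further: 100% = mean luminescence of untreated wells and 0% = no signal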). The settings on record: H69AR lung tumor cells viability, ATP luminescence, 72 h; at 10 µM; stronger effect = lower value.
A short description of assay [6]: MRP1 drug-resistance reversers in H69AR cells – cell-based, doxorubicin co-treatment, pilot screen (AID 601;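 active means viability loss from added drug above about 55%, and viability with drug at most 40%, in both replicates, limit read from the data, passing the limit was not always enough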). The settings on record: CellTiter-Glo, 72 h, at 10 µM; for differential viability (reversal): stronger effect = higher value.
The nature of assay [7]: yeast transport mutant growth inhibition pilot in 384-well plates, post-Golgi transport modulator project (AID 636; in the data active means inhibition above about 31%). As to conditions: absorbance 615 nm, about 18 h, stronger effect = higher value.
Assay [8] in a line: growth suppression of yeast trafficking mutant, preliminary HTS, modulators of trafficking downstream of Golgi apparatus project, 1536-format plate, OD 615 nm (AID 637). As to conditions: yeast transport mutant growth, absorbance 615 nm, 18 h; stronger effect = higher value.
[9] abbreviates: H69AR cells + 2 uM doxorubicin, measured here: viability with 2 uM doxorubicin, stronger effect = lower value.
Where [10] appears, read: H69AR cells, compound alone cytotoxicity.

Receptor tyrosine-protein kinase erbB-2 (Homo sapiens), sequence (P04626 whole entry, looked up): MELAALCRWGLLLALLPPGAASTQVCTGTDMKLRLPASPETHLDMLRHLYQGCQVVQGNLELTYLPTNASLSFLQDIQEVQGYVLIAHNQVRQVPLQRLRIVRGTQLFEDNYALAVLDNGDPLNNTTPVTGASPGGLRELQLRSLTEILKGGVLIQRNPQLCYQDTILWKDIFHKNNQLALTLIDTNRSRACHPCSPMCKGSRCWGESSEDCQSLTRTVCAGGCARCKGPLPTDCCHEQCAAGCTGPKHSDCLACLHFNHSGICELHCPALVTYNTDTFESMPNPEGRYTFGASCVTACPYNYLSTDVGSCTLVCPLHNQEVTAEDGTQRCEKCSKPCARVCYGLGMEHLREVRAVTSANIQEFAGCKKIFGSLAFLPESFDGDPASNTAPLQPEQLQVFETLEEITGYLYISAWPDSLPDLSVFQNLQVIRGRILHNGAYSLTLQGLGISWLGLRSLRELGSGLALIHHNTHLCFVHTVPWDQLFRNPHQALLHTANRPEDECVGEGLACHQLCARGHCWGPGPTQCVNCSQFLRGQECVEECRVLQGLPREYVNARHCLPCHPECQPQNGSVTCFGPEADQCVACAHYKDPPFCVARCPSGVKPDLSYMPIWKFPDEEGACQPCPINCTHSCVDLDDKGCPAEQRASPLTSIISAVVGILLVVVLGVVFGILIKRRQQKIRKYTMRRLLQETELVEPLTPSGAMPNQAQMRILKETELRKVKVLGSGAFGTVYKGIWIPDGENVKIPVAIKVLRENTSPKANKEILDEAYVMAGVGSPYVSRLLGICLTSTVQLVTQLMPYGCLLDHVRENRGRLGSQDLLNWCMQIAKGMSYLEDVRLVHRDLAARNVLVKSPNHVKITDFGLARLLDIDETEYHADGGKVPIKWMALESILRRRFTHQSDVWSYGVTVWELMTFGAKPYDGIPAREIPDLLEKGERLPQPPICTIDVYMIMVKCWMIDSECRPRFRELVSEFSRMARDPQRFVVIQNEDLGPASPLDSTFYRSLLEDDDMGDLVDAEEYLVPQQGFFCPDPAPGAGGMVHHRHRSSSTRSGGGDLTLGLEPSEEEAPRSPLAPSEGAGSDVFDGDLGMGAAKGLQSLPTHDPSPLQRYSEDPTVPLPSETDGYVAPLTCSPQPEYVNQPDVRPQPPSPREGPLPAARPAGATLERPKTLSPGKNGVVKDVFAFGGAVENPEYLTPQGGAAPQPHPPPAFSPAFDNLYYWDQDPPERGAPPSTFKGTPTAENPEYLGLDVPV

As to `O=C(NCc1ccc2c(c1)OCO2)c1cc2n(n1)C(C(F)(F)F)CC(c1ccc3c(c1)OCO3)N2` (stereo not given), the viability – broadly, a read-out of living cells in per cent, often relative to untreated cells – was 98% in assay [1]; 98% (inactive) in assay [3]; 73.8% (inactive) in assay [4]; 84.2% (inactive) in assay [5]; 74.7% in assay [6] (setting [9]); 84.2% in assay [6] (setting [10]). In addition, in assay [2], the Her2 level is 82% (inactive). Besides, the differential viability (reversal) in assay [6] (H69AR cells + 2 uM doxorubicin) was 9.51% (inactive). In addition, the inhibition (usually the change of the read-out against control, counted positive when it falls) in assay [7] was -2.89% (inactive); in assay [8] it was 5% (inactive).

Take `Cc1cc(C)n2cc(CSc3nnnn3C)nc2n1`: the viability in assay [1] is 84.5%; in assay [3], 84.5% (inactive); in assay [4] it was 87.8% (inactive); in assay [5], 85.7% (inactive); in assay [6] (setting [9]) it was 86%; in assay [6] (setting [10]), 85.7%. For the same compound, the Her2 level in assay [2] is 92% (inactive). For the same compound, the differential viability (reversal) in assay [6] (H69AR cells + 2 uM doxorubicin) was -0.355% (inactive). Also, the inhibition is 0.51% (inactive) in assay [7] and 6.17% (inactive) in assay [8].

Turning to `O=C(N1CCCCCC1)N1CCN(C(=O)N2CCOCC2)CC1`, the viability was 105% in assay [1]; 105% (inactive) in assay [3]; 94.9% (inactive) in assay [4]; 98.9% (inactive) in assay [5]; 93.7% in assay [6] (setting [9]); 98.9% in assay [6] (setting [10]). Moreover, in assay [2], the Her2 level is 104% (inactive). Further, in assay [6] (H69AR cells + 2 uM doxorubicin), the differential viability (reversal) is 5.18% (inactive). Also, the values for the inhibition in assay [7] and in assay [8] were 0.92% (inactive) and -8.55% (inactive), respectively.

Regarding `CCCc1cc(=O)n2[nH]c(-c3ccc(Br)cc3)cc2n1`, the viability is 90.5% in assay [1]; 90.5% (inactive) in assay [3]; 56.2% (inactive) in assay [4]; 73.1% (inactive) in assay [5]; 88.7% in assay [6] (setting [9]); 73.1% in assay [6] (setting [10]). Moreover, the Her2 level in assay [2] is 71.5% (inactive). For the same compound, the differential viability (reversal) in assay [6] (H69AR cells + 2 uM doxorubicin) is -15.6% (inactive). For the same compound, the inhibition in assay [7] was -2.76% (inactive); in assay [8], -1.9% (inactive).

`CCOC(=O)Cn1c(=N)n(CCOc2cccc(C)c2)c2ccccc21`: the viability in assay [1] is 121%; in assay [3], 121% (inactive); in assay [4] it was 99.6% (inactive); in assay [5], 85.9% (inactive); in assay [6] (setting [9]), 84.9%; in assay [6] (setting [10]), 85.9%. For the same compound, in assay [2], the Her2 level is 106% (inactive). Also, the differential viability (reversal) in assay [6] (H69AR cells + 2 uM doxorubicin) was 1% (inactive). Besides, the inhibition in assay [7] is -6.67% (inactive); in assay [8], -0.79% (inactive).

With `CCOC(=O)CNC(=O)c1c(C)nn(-c2ccccc2)c1Cl`, the viability in assay [1] was 98.5%; in assay [3], 98.5% (inactive); in assay [4], 96.2% (inactive); in assay [5] it was 90% (inactive); in assay [6] (setting [9]), 90.9%; in assay [6] (setting [10]), 90%. Besides, the Her2 level in assay [2] was 86.5% (inactive). Besides, the differential viability (reversal) in assay [6] (H69AR cells + 2 uM doxorubicin) is -0.915% (inactive). The inhibition in assay [7] was -2.63% (inactive); in assay [8], -7.27% (inactive).

For the compound `CCc1cc2c(=O)n(C(C)C(=O)OC3CCCCC3)cnc2s1` (stereo not given), the viability is 102% in assay [1]; 102% (inactive) in assay [3]; 90.1% (inactive) in assay [4]; 81.6% (inactive) in assay [5]; 85.9% in assay [6] (setting [9]); 81.6% in assay [6] (setting [10]). Besides, the Her2 level in assay [2] was 117% (inactive). Moreover, the differential viability (reversal) in assay [6] (H69AR cells + 2 uM doxorubicin) was -4.32% (inactive). Besides, the inhibition in assay [7] is -6.62% (inactive); in assay [8], -5.83% (inactive).

Turning to `O=C(CN1C(=O)C2C3C=CC(C3)C2C1=O)NCc1ccc2c(c1)OCO2` (stereo not given), the viability in assay [1] is 102%; in assay [3], 102% (inactive); in assay [4], 97.9% (inactive); in assay [5], 98.2% (inactive); in assay [6] (setting [9]), 90.1%; in assay [6] (setting [10]), 98.2%. Besides, in assay [2], the Her2 level is 109% (inactive). In addition, the differential viability (reversal) in assay [6] (H69AR cells + 2 uM doxorubicin) is 8.13% (inactive). Moreover, the values for the inhibition in assay [7] and in assay [8] were -1.43% (inactive) and -7.78% (inactive), respectively.

For `Cc1ccc(NC(=O)Cn2cccc2)cc1Cl`, the viability in assay [1] is 94%; in assay [3] it was 94% (inactive); in assay [4] it was 98.5% (inactive); in assay [5], 96.3% (inactive); in assay [6] (setting [9]), 78.5%; in assay [6] (setting [10]), 96.3%. Further, the Her2 level in assay [2] was 85% (inactive). The differential viability (reversal) in assay [6] (H69AR cells + 2 uM doxorubicin) is 17.9% (inactive). Moreover, the inhibition in assay [7] is -5.95% (inactive); in assay [8] it was -3.67% (inactive).

For `C=CCn1c2ccccc2c2nnc(SCC(=O)NC(C(=O)OC)C(C)C)nc21` (stereo not given), the viability in assay [1] is 112%; in assay [3] it was 112% (inactive); in assay [4] it was 83.5% (inactive); in assay [5], 76.8% (inactive); in assay [6] (setting [9]), 74.5%; in assay [6] (setting [10]), 76.8%. Also, the Her2 level in assay [2] was 96% (inactive). Further, the differential viability (reversal) in assay [6] (H69AR cells + 2 uM doxorubicin) is 2.25% (inactive). Besides, the inhibition in assay [7] was -3.12% (inactive); in assay [8], -4.26% (inactive).

Consider `COc1ccc(-c2nc(C#N)c(N3CCOCC3)o2)cc1OC`, for which the viability in assay [1] was 111%; in assay [3] it was 111% (inactive); in assay [4] it was 89.8% (inactive); in assay [5] it was 84.5% (inactive); in assay [6] (setting [9]), 85%; in assay [6] (setting [10]), 84.5%. In assay [2], the Her2 level is 92% (inactive). In addition, the differential viability (reversal) in assay [6] (H69AR cells + 2 uM doxorubicin) is -0.495% (inactive). The results for the inhibition in assay [7] and in assay [8] were -1.3% (inactive) and 9% (inactive), respectively.

In the case of `Cc1ccc(C(=O)N2CCCC(c3nc4c(nnn4Cc4ccccc4)c(=O)[nH]3)C2)cc1` (stereo not given), the viability was 80.5% in assay [1]; 80.5% (inactive) in assay [3]; 110% (inactive) in assay [4]; 83.4% (inactive) in assay [5]; 58.9% in assay [6] (setting [9]); 83.4% in assay [6] (setting [10]). Further, the Her2 level in assay [2] is 105% (inactive). In assay [6] (H69AR cells + 2 uM doxorubicin), the differential viability (reversal) was 24.5% (inactive). The inhibition is -3.08% (inactive) in assay [7] and 7.33% (inactive) in assay [8].

With `CC(C)(C)n1nnnc1CN1CCN(C2CCCC2)CC1`, the viability in assay [1] is 84%; in assay [3], 84% (inactive); in assay [4], 101% (inactive); in assay [5], 104% (inactive); in assay [6] (setting [9]) it was 101%; in assay [6] (setting [10]), 104%. Besides, in assay [2], the Her2 level was 84% (inactive). Moreover, in assay [6] (H69AR cells + 2 uM doxorubicin), the differential viability (reversal) is 3.04% (inactive). Further, the inhibition in assay [7] was -7.7% (inactive); in assay [8] it was -2.3% (inactive).

For the compound `O=C(NCCO)c1scc2c1OCCO2`, the viability in assay [1] is 104%; in assay [3], 104% (inactive); in assay [4], 91.8% (inactive); in assay [5] it was 93.6% (inactive); in assay [6] (setting [9]), 102%; in assay [6] (setting [10]) it was 93.6%. Besides, the Her2 level in assay [2] was 92% (inactive). Moreover, the differential viability (reversal) in assay [6] (H69AR cells + 2 uM doxorubicin) was -7.95% (inactive). The inhibition in assay [7] is -5.73% (inactive); in assay [8], -1.8% (inactive).
